In ChEMBL document CHEMBL3232719 (J Med Chem, 2014):
Calls of active or inactive are those of the source. No cut-off for these calls is given here.

Key:
[1] = target: 26S proteasome; assay: Inhibition of chymotrypsin-like activity of human 20S proteasome using Suc-LLVY-AMC as substrate; assay type: protein-complex assay
[2] = target: 26S proteasome; assay: Inhibition of caspase-like activity of human 20S proteasome using Ac-nLPnLD-AMC as substrate; assay type: protein-complex assay
[3] = target: 26S proteasome; assay: Inhibition of trypsin-like activity of human 20S proteasome using Ac-RLR-AMC as substrate; assay type: protein-complex assay
[4] = system: HCT-116; assay: Inhibition of human HCT116 cell growth; assay type: functional, cell-based
[5] = target: T1, Proteasome subunit beta type-8 (Homo sapiens, UniProt P28062); assay: Inhibition of beta5i subunit of immunoproteasome (unknown origin) by active-site ELISA
T1 sequence (P28062 whole entry): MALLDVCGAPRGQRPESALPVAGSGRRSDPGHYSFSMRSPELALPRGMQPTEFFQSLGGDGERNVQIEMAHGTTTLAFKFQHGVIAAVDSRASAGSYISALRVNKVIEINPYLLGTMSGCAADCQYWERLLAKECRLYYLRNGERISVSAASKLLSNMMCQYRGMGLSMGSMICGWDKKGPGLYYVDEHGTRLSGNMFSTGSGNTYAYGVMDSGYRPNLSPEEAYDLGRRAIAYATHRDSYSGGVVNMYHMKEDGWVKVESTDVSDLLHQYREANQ

[6] = target: T2, Lysosomal protective protein (Homo sapiens, UniProt P10619); assay: Inhibition of recombinant cathepsin A (unknown origin) using Mca-Arg-Pro-Pro-Gly-Phe-Ser-Ala-Phe-Lys(Dnp)-OH as substrate incubated with enzyme for 5 mins prior to substrate challenge for 2 hrs by spectrofluorometer analysis
T2 sequence (P10619 whole entry): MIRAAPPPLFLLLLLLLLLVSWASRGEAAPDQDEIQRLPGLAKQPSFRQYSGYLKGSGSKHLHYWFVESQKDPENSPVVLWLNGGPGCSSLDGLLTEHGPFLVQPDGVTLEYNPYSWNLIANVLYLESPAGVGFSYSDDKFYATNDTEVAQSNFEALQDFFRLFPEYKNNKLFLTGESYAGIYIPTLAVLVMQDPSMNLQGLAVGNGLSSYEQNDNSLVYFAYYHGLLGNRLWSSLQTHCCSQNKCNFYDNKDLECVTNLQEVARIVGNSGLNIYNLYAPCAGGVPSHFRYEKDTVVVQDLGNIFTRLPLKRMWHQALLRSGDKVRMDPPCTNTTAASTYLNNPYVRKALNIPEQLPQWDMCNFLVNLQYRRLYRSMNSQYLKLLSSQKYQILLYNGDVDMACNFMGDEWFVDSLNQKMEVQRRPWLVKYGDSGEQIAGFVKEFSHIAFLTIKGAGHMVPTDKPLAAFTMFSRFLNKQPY

[7] = target: Cathepsin B (Homo sapiens, UniProt P07858); assay: Inhibition of recombinant cathepsin B (unknown origin) using Z-Leu-Arg-AMC as substrate by spectrofluorometer analysis
[8] = target: T3, Cathepsin G (Homo sapiens, UniProt P08311); assay: Inhibition of recombinant cathepsin G (unknown origin) using Suc-Ala-Ala-Pro-Phe-AMC as substrate by spectrofluorometer analysis
T3 sequence (P08311 whole entry): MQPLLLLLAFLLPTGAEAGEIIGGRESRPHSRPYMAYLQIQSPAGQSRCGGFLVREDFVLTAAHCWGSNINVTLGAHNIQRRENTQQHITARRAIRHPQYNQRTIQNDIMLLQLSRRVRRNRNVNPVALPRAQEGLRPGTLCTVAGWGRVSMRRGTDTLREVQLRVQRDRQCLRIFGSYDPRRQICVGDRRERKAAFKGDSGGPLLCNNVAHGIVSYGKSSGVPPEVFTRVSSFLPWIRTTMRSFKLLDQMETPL

[9] = system: HCT-116; assay: Cell cycle arrest in human HCT116 cells assessed as accumulation at G1 phase at 100 nM after 24 hrs by propidium iodide staining based flow cytometry (reference value: 35.6%); assay type: functional
[10] = system: HCT-116; assay: Cell cycle arrest in human HCT116 cells assessed as accumulation at S phase at 100 nM after 24 hrs by propidium iodide staining based flow cytometry (reference value: 45.3%); assay type: functional
[11] = system: HCT-116; assay: Cell cycle arrest in human HCT116 cells assessed as accumulation at G2/M phase at 100 nM after 24 hrs by propidium iodide staining based flow cytometry (reference value: 19.1%); assay type: functional
[12] = system: HCT-116; assay: Induction of apoptosis in human HCT116 cells assessed as increase in p53 expression by immunoblot analysis; assay type: functional, cell-based
In short: (§1)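 HCT116 cells were treated with compound or DMSO vehicle. Lysates were immunoblotted for p53 accumulation and for cleaved PARP as the apoptosis marker.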

[13] = system: HCT-116; assay: Induction of apoptosis in human HCT116 cells assessed as increase in PARP cleavage by immunoblot analysis; assay type: functional, cell-based; in short: as §1
[14] = target: T4, Proteasome Macropain subunit MB1 (Homo sapiens, UniProt P28074); assay: Inhibition of beta5 subunit of constitutive proteasome (unknown origin) by active-site ELISA
T4 sequence (P28074 whole entry): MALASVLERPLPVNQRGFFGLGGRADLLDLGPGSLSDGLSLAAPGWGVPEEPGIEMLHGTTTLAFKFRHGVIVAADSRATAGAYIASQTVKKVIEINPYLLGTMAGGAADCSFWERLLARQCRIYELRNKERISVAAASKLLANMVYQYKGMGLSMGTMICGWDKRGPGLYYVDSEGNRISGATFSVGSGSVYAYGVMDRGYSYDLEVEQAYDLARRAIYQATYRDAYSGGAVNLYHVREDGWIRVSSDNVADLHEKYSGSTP

[15] = target: T5, Proteasome Macropain subunit MB1 (Homo sapiens) (UniProt P28074); assay: Binding affinity to beta5 subunit of 20S proteasome (unknown origin) assessed as dissociation half-life
T5 sequence (whole entry): T4 sequence (P28074 whole entry)
In short: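 Human 20S proteasome was preincubated with inhibitor. Chymotrypsin-like activity was then measured before and after removal of free inhibitor by dialysis (wash-out), with reference reversible and irreversible inhibitors run alongside.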

[16] = Inhibition of caspase-like activity of proteasome (unknown origin); set-up: species or system Homo sapiens

SMILES | IC50 [1] | IC50 [2] | IC50 [3] | IC50 [4] | other results
CC(C)C[C@H](NC(=O)[C@H](CC(=O)NCCC(COCc1ccccc1)COCc1ccccc1)NC(=O)c1cc(Cl)ccc1Cl)B1O[C@@H]2C[C@@H]3C[C@@H](C3(C)C)[C@]2(C)O1 | 5.9 nM | 250 nM | > 10000 nM | 140 nM | 
CC[C@H](C)[C@@H]1C(=O)O[C@H]1C(=O)N[C@H]1C[C@H]1C[C@H](NC(=O)[C@H](C)N)C(=O)O [BELACTOSIN A] | 1400 nM |  |  |  | 
CC(C)C[C@H](NC(=O)CNC(=O)c1cc(Cl)ccc1Cl)B1OC(=O)CC(CC(=O)O)(C(=O)O)O1 (stereo partly drawn) |  |  |  |  | T1/2 [15]: 18 min
CC(C)C[C@H](NC(=O)[C@@H](NC(=O)c1cccc(-c2ccccc2)n1)[C@@H](C)O)B(O)O [DELANZOMIB] |  |  |  |  | IC50 [16]: 70 nM
CC(=O)N[C@@H](CC(=O)NCC(COCc1ccccc1)COCc1ccccc1)C(=O)N[C@@H](CC(C)C)B1O[C@@H]2C[C@@H]3C[C@@H](C3(C)C)[C@]2(C)O1 | 3.9 nM | 140 nM | 1100 nM | 45.4 nM | 
CNC(=O)C[C@H](NC(C)=O)C(=O)N[C@@H](CC(C)C)B1O[C@@H]2C[C@@H]3C[C@@H](C3(C)C)[C@]2(C)O1 | 54 nM | 500 nM | > 10000 nM | 2500 nM | 
CC(=O)N[C@@H](CSC(=O)[C@]1([C@@H](O)C(C)C)NC(=O)[C@H](C)[C@@H]1O)C(=O)O [LACTACYSTIN] |  |  |  |  | IC50 [5]: > 3000 nM
CC(C)C[C@H](NC(=O)[C@H](CCc1ccccc1)NC(=O)CN1CCOCC1)C(=O)N[C@@H](Cc1ccccc1)C(=O)N[C@@H](CC(C)C)C(=O)[C@@]1(C)CO1 [CARFILZOMIB] |  |  |  |  | IC50 [6]: > 30 µM; IC50 [7]: 11 µM; IC50 [8]: > 30 µM
CC(=O)N[C@@H](CCC(=O)NCC(COCc1ccccc1)COCc1ccccc1)C(=O)N[C@@H](CC(C)C)B1O[C@@H]2C[C@@H]3C[C@@H](C3(C)C)[C@]2(C)O1 | 5.1 nM | 75 nM | 2400 nM | 63.6 nM | 
CC(C)C[C@H](NC(=O)[C@H](Cc1ccccc1)NC(=O)c1cnccn1)B(O)O [BORTEZOMIB] |  |  |  | 5 nM | IC50 [6]: 9.2 µM; IC50 [7]: > 30 µM; IC50 [8]: 3.1 µM; Activity [9]: 3%; Activity [10]: 21%; Activity [11]: 76%
CC(=O)N[C@@H](CC(=O)NCCCCOCc1ccccc1)C(=O)N[C@@H](CC(C)C)B1O[C@@H]2C[C@@H]3C[C@@H](C3(C)C)[C@]2(C)O1 | 4.8 nM | 170 nM | 2170 nM | 130 nM | IC50 [5]: 59 nM; IC50 [6]: > 30 µM; IC50 [7]: > 30 µM; IC50 [8]: > 30 µM; Activity [9]: 22.9%; Activity [10]: 26.6%; Activity [11]: 50.5%; Activity [12]: Active; Activity [13]: Active; IC50 [14]: 280 nM
CC(C)C[C@H](NC(=O)[C@H](CC(=O)NCCC(COCc1ccccc1)COCc1ccccc1)NC(=O)c1cccc(-c2ccccc2)n1)B1O[C@@H]2C[C@@H]3C[C@@H](C3(C)C)[C@]2(C)O1 | 7.5 nM | 1000 nM | > 10000 nM | 260 nM | 

The next lines start with results.

IC50 [1] | IC50 [2] | IC50 [3] | IC50 [4] | SMILES | other results
2.7 nM | 150 nM | 2700 nM | 31.8 nM | CC(=O)N[C@@H](CC(=O)NCCC(COCc1ccccc1)COCc1ccccc1)C(=O)N[C@@H](CC(C)C)B1O[C@@H]2C[C@@H]3C[C@@H](C3(C)C)[C@]2(C)O1 | IC50 [5]: 31 nM; IC50 [6]: > 30 µM; IC50 [7]: > 30 µM; IC50 [8]: > 30 µM; Activity [9]: 3.2%; Activity [10]: 25.1%; Activity [11]: 71.7%; Activity [12]: Active; Activity [13]: Active; IC50 [14]: 140 nM
7.8 nM | 130 nM | 2700 nM | 60 nM | CC(C)C[C@H](NC(=O)[C@H](CC(=O)NCCC(COCc1ccccc1)COCc1ccccc1)NC(=O)c1ccccc1)B1O[C@@H]2C[C@@H]3C[C@@H](C3(C)C)[C@]2(C)O1 | 
29 nM |  |  | > 10000 nM | CC[C@H](C)[C@@H]1C(=O)O[C@H]1C(=O)NCCC(COCc1ccccc1)COCc1ccccc1 | 
7.7 nM |  |  | 79.6 nM | CC(=O)N[C@@H](CC(=O)NCC(COCc1ccccc1)COCc1ccccc1)C(=O)N[C@@H](CC(C)C)B(O)O | 
5.7 nM |  |  | 1820 nM | CC[C@H](C)[C@@H]1C(=O)O[C@H]1C(=O)N[C@H]1C[C@@H]1C[C@@H](CCc1ccccc1)NC(=O)[C@H](C)NC(=O)OCc1ccccc1 | 
4.1 nM | 120 nM | 2700 nM | 43 nM | CC(=O)N[C@@H](CC(=O)NCCCC(COCc1ccccc1)COCc1ccccc1)C(=O)N[C@@H](CC(C)C)B1O[C@@H]2C[C@@H]3C[C@@H](C3(C)C)[C@]2(C)O1 | 
4.1 nM | 46 nM | 3000 nM | 67.2 nM | CC(=O)N[C@@H](CCC(=O)NCCCC(COCc1ccccc1)COCc1ccccc1)C(=O)N[C@@H](CC(C)C)B1O[C@@H]2C[C@@H]3C[C@@H](C3(C)C)[C@]2(C)O1 | 
7.1 nM | 210 nM | 3300 nM | 45 nM | CC(C)C[C@H](NC(=O)[C@H](CC(=O)NCCC(COCc1ccccc1)COCc1ccccc1)NC(=O)c1cnccn1)B1O[C@@H]2C[C@@H]3C[C@@H](C3(C)C)[C@]2(C)O1 | 
5.7 nM | 76 nM | 2500 nM | 110 nM | CC(=O)N[C@@H](CCC(=O)NCCC(COCc1ccccc1)COCc1ccccc1)C(=O)N[C@@H](CC(C)C)B1O[C@@H]2C[C@@H]3C[C@@H](C3(C)C)[C@]2(C)O1 | 
